# Screens from PubChem BioAssay.
# Shown are actives, neighbours in structure and some others; about 4.5% of the full set was active somewhere.
# TAAR1 ag: human TAAR1 agonism; Q96RJ0; CHO RD-HGA16 TAAR1, Fluo-8 calcium fluorescence; vehicle wells 0%, saturating PEA agonist 100%; activation, % at 3 µM; 360,000 compounds, 0.99% hits;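 active = activation above the mean activation of all test compounds in the run plus 3 SD, cut at about 38% in these data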
# Target sequence (Q96RJ0 whole entry, looked up): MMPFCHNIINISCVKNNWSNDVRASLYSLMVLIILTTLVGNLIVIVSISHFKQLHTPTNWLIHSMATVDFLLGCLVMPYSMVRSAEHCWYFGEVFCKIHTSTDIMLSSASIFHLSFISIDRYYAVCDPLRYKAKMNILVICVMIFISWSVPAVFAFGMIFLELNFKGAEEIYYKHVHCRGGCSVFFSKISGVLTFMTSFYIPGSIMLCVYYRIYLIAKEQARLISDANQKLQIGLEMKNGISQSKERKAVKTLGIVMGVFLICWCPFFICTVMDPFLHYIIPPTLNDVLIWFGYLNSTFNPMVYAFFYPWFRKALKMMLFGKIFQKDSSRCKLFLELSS
#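 Test system: RD-HGA16 (CHO) cells co-expressing Gα16 and hTAAR1; dosing: one-point dosing at 3 µM (nominal); timing: 17-24 h seeding, 75 min 37 °C dye, 30 min RT; signal: kinetic Fluo-8 calcium fluorescence; read-out basis: % activation relative to PEA EC100 response; controls: DMSO and PEA EC100; replicates: n 1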
# TAAR1 antag: antagonists of human TAAR1; inhibition, % at 3 µM; 360,000 compounds, 1.5% hits; CHO RD-HGA16 TAAR1, Fluo-8 calcium fluorescence, antagonist; AID 624466; Q96RJ0;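 active = inhibition above a per-plate cutoff, the mean inhibition of test compounds on that plate plus 3 SD, cut at about 49% in these data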;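 also: 0% = DMSO plus EC80 beta-PEA response and 100% = DMSO alone without agonist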
#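 test system = CHO RD-HGA16 cells bearing hTAAR1 | replication = singlicate | controls = DMSO-only wells and EC80 β-PEA-stimulated wells | reagent = EC80 β-phenethylamine stimulus | read-out basis = percent inhibition of PEA-evoked calcium signal, max/basal emission ratio | schedule = seeding 17-24 h prior, 75-min 37 °C, 30-min RT dye loading | signal = kinetic Fluo-8 calcium fluorescence measurement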
# CHO parental Ca: signal in parental CHO cells, OX1R antagonist counter-screen | parental CHO-K1, ATP-induced calcium, Fluo-8 fluorescence | inhibition, % at 5.6 µM | 330,000 compounds, 0.63% hits | AID 463079;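 active = inhibition above that plate's mean sample inhibition plus 3 SD, cut at about 26% in these data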;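 also: 0% = ATP-challenged DMSO wells and 100% = DMSO wells without ATP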
#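 Measured by: calcium-sensitive Fluo-8 fluorescence / Test system: CHO parental line / Controls: ATP-challenged DMSO wells low, unchallenged DMSO wells high / Measure: % inhibition / Compound: single nominal dose of 5.6 µM per compound / Replicates: single well per compound, no replicates / Reagent: ATP as calcium-mobilizing challenge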
# OX1R antag-1: antagonists of human orexin 1 receptor | AID 434989 | 330,000 compounds, 0.43% hits | inhibition, % at 5 µM | CHO/OX1R cells, Fluo-8 calcium fluorescence, orexin A | O43613;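 active = inhibition above its plate's threshold, mean inhibition of all tested compounds on the plate plus 3 SD, cut at about 37% in these data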;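 also: 0% = orexin A challenge wells and 100% = SB-334867-A antagonist wells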
# OX1R antag-2: blocks the human orexin 1 receptor. O43613. OX1R-expressing cells, FRET antagonist read-out. inhibition, % at 6.6 µM. 330,000 compounds, 1.8% hits. AID 485270; in the data active = inhibition mostly above about 38%, no sharp cut-off; inactive = mostly below about 40%;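 also: 0% = agonist challenge alone and 100% = reference antagonist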
# GPR7 antag: antagonists of human GPR7 (neuropeptides B/W receptor 1); P48145; GPR7-expressing cells, fluorescence antagonist assay; inhibition, % at 4.4 µM; 290,000 compounds, 1.1% hits; AID 1861; in the data active = inhibition above about 16%, passing the limit was not always enough;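 also: cells stimulated with the agonist NPW; 0% = agonist with vehicle and 100% = vehicle without agonist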
# Target sequence (P48145 whole entry, looked up): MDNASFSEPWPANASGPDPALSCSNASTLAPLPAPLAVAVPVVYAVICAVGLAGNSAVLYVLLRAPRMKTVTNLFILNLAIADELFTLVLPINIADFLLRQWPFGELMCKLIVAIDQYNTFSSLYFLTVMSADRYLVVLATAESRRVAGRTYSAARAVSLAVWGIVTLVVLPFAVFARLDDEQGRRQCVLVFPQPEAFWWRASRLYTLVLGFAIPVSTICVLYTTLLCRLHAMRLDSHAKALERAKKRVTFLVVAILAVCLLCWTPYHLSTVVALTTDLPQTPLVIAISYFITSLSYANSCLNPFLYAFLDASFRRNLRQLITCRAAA
# Numbers without * were called inactive; x = no result shown.
SMILES,TAAR1 ag,TAAR1 antag,CHO parental Ca,OX1R antag-1,OX1R antag-2,GPR7 antag
CCOC(=O)c1sc(NC(=O)c2ccc(S(=O)(=O)N(C)C)cc2)cc1C,15,13,-15,6,58*,-2
O=C(NCCc1ccc(Cl)cc1)C1CCN(C(=O)N2CCOc3ccccc32)CC1,21,50*,4,-8,8,11
O=C(NCCc1c[nH]c2ccccc12)c1c(Cl)nc2sccn12,39*,23,-2,-21,39,-8
COc1cc(-c2coc3c(C(=O)NCc4ccc(N(C)C)cc4)cccc23)ccc1O,0,20,x,x,x,x
CCCC(=O)NNc1c2ccccc2nc2ccccc12,2,8,-15,-8,5,-7
C[C@@H]1CN([C@@H](C)CO)S(=O)(=O)c2ccc(Br)cc2O[C@H]1CN(C)C(=O)Nc1ccc2c(c1)OCO2,5,-5,x,x,x,x
COc1ccccc1/C=N/NC(=O)c1ccc(NC(=O)c2ccccc2Br)cc1,11,51*,-9,-19,9,5
Cc1cc(CN(C)Cc2ccc(OCC(O)CN(C)Cc3ccccc3)cc2)on1 (centres undefined),5,-10,-13,-31,7,14
COc1cccc(/C=N/Nc2ncnc(Cl)c2N)c1O,2,-10,-3,-1,54,-1
O=C(NCCN1CCN(c2ccccc2)CC1)Nc1ccc(Cl)cc1,31,28,-6,-13,-2,8
O=C(N/N=C/c1ccccc1[N+](=O)[O-])c1cccs1,2,12,-8,-6,32,-6
CCOC(Cn1cc([N+](=O)[O-])c(=O)[nH]c1=O)OCC,1,-11,x,x,x,x
CCOC(=O)c1[nH]c2ccccc2c1NC(=O)NC(C)C,0,-1,-10,-9,-5,-12
Cc1cccc(/C=C/C(=O)c2ccc([N+](=O)[O-])o2)c1,37,33,-12,-2,12,x
N#C/C=C/N1CCN(C(=O)c2ccco2)CC1,41*,-34,-6,11,-1,x
Cc1c(O)ccc(C(=O)COc2ccccc2F)c1O,22,32,5,7,37*,-7
Cc1cc(C)n(-c2ccc(C(=O)N3CCN(S(=O)(=O)c4ccc(Br)cc4Cl)CC3)cc2)n1,-1,10,x,x,x,x
COc1ccc(C(=O)N2CCC(c3ccccc3)CC2)c(OC)c1OC,7,-27,-15,-11,27,20*
COc1cc(/C=N/Nc2nc3ccccc3[nH]2)ccc1O,42*,21,-14,-27,23,-12
Cc1c(C(=O)NCc2cccc(Cl)c2)sc(=O)n1Cc1ccc(F)cc1,2,18,x,x,x,x
COc1ccc(-n2c(C)cc(C(=O)COC(=O)c3ccc(O)cc3O)c2C)cc1,-1,26,33*,45*,18,x
O=C1Nc2ccccc2C12Nc1ccccc1-c1nc3ccccc3n12 (centres undefined),2,6,-8,-23,8,21*
NC(=O)CC[C@H](NC(=O)c1ccc(Cl)cc1)C(=O)NNC(=O)COc1cccc(Br)c1,2,-15,-10,-7,5,x
O=C(C1CCN(S(=O)(=O)c2cccc3nsnc23)CC1)N1CC=C(c2ccccc2)CC1,13,56*,-8,-1,28,3
CC(C)(C)c1ccc(-n2ncc3c2CCCC3NC(=O)C2(C(N)=O)CC2)cc1 (centres undefined),4,20,43*,22,7,16
SMILES,TAAR1 ag,TAAR1 antag,CHO parental Ca,OX1R antag-1,OX1R antag-2,GPR7 antag
CN1OC[C@@H]2CN(Cc3cc(Cl)cc(Cl)c3)[C@H](c3cccc(-c4ccc(C#N)cc4)c3)C[C@@H]21,0,-6,x,x,x,x
O=C(CCNC(=O)c1ccccc1Cl)NCC(c1ccc(F)cc1)N1CCOCC1 (centres undefined),3,-9,-23,-16,3,x
Cc1noc(C)c1COc1cccc(C(=O)Oc2ccc3c(c2)OCO3)c1,-1,3,-12,-3,14,18*
Cc1ccc(NC(=O)c2cc(-c3ccccc3)nn2-c2ccccc2)cc1,1,0,2,-8,29,0
CC(=O)Nc1nc(-c2ccc3c(c2)CCN3C(=O)C2CC2)c(C)s1,2,-11,-10,-11,48*,-5
COc1ccc(CN2CCCC(N3CCN(c4cccc(Cl)c4)CC3)C2)cc1OC (centres undefined),2,-39,x,x,x,15
COc1ccc(CNC(=O)C(C)N(Cc2ccccc2OC)C(=O)c2snc(C(N)=O)c2N)cc1 (centres undefined),15,51*,-14,-24,21,-4
CCOc1ccccc1N(CC(=O)NCCc1ccc(OC)c(OC)c1)S(=O)(=O)c1ccccc1,6,-29,-16,6,76*,-8
O=C(OCCCN=C1NS(=O)(=O)c2ccccc21)c1ccc([N+](=O)[O-])cc1,1,5,-4,-6,51*,2
COc1c(-c2ccc([N+](=O)[O-])cc2[N+](=O)[O-])c(=O)n(C)c(=O)n1C,-1,0,-4,-14,51*,-13
COc1cc2ccc(C(=O)O)cc2cc1OC,-2,-1,x,x,x,x
COc1ccccc1OCC(=O)Nc1oc(-c2ccccc2)c(-c2ccccc2)c1C#N,11,40,-13,-24,50*,-10
CCOC(=O)c1c2c(n(Cc3ccccc3)c1C)C(=O)C(=O)c1ccccc1-2,3,55*,x,x,x,x
CCOc1ccc(CC(=N)C2=C(O)CC(C)(C)CC2=O)cc1OCC,-1,-3,-6,-16,27,-10
CCC(C)[C@H]1CN=C(N)N1CCc1cccc(F)c1 (some centres undefined),10,-4,-6,2,9,x
COc1ccc(CCNC(=O)C2CC(c3ccccc3F)=NO2)cc1 (centres undefined),12,0,-14,-7,14,x
C=CCn1c(C)cc(C(=O)CSc2nc3ccccc3o2)c1C,2,15,43*,41*,35,-6
O=C(Nc1ccc(OCc2ccccc2)cc1)Nc1cccnc1,4,14,3,-15,10,12
Cc1ccc(C(=O)Nc2ccc(S(=O)(=O)N3CCOCC3)cc2)cc1,12,-2,-12,-12,6,-1
c1ccc2c(c1)ncn2CCCCOc1ccc2c(c1)CCC2,7,33,37*,-7,19,-3
Cc1ccc(S(=O)(=O)CCC(=O)OCC(=O)NC(N)=O)cc1,1,-20,-7,4,11,-10
c1coc(-c2nc3ccccc3nc2-c2ccco2)c1,0,-3,-23,-3,43*,-2
Cc1ccc(NS(=O)(=O)c2ccc(NC(=O)c3cccc(NC(=O)C(C)C)c3)cc2)cc1,8,53*,67*,82*,49,0
